Test results published in ChEMBL document CHEMBL3763145, “Niizalactams A-C, Multicyclic Macrolactams Isolated from Combined Culture of Streptomyces with Mycolic Acid-Containing Bacterium” (J Nat Prod, 2015).
Active and inactive are the calls of the source.

What was measured:
[1] = system: Candida albicans; test: Antimicrobial activity against Candida albicans at 1.25 to 10 ug/disc after 1 to 2 days by disc diffusion method; format: functional, organism-based
Procedure, shortened: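 Candida albicans precultured in LB broth; 1 mL broth seeded directly into 20 mL agar of 4.0% glucose, 1.0% peptone, pH 5.7. 6 mm paper disks at 10, 5, 2.5, 1.25 μg/disk; plates held at 37 °C for 1 to 2 days and scored for inhibition rings.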

[2] = system: Bacillus subtilis; test: Antimicrobial activity against Bacillus subtilis at 1.25 to 10 ug/disc after 1 to 2 days by disc diffusion method; format: functional, organism-based
Procedure, shortened: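 Bacillus subtilis precultured in LB broth; 1 mL broth added directly to 20 mL LB agar. Paper disks (6 mm) loaded at 10, 5, 2.5 and 1.25 μg/disk placed on plates; incubation at 37 °C for 1 to 2 days; read-out was presence of inhibition rings around disks.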

[3] = system: Saccharomyces cerevisiae; test: Antimicrobial activity against Saccharomyces cerevisiae at 1.25 to 10 ug/disc after 1 to 2 days by disc diffusion method; format: functional, organism-based
Procedure, shortened: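 Saccharomyces cerevisiae precultured in LB broth; 1 mL added to 20 mL agar (5.0% glucose, 0.5% peptone, 0.2% yeast extract, 0.4% K2HPO4, 0.2% KH2PO4, 0.02% MgSO4·7H2O, pH 5.6). Disks (6 mm) at 10, 5, 2.5, 1.25 μg/disk; 37 °C, 1 to 2 days; inhibition rings checked.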

[4] = system: P388; test: Cytotoxicity against mouse P388 cells assessed as reduction in cell viability at 0.78 to 100 uM after 4 days by MTT assay; format: functional, cell-based
Procedure, shortened: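 P388 cells kept in RPMI 1640 with 10% FBS and penicillin/streptomycin, 37 °C, 5% CO2. Compounds added from DMSO or methanol solutions to 1 × 10^5 cells/mL suspension at final 100 to 0.78 μM (twofold series); 4 days exposure. MTT (1 mg/mL) added 4 h, pellet dissolved in DMSO, absorbance read at 570 nm.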

Measured: Activity

CC1=C\[C@H]2[C@@H]3[C@@H](O)[C@H](O)[C@H](O)C(=O)[C@@H]3C=C[C@@H]2/C(C)=C/C=C/C=C/[C@@H](C)CNC(=O)CC(=O)\C=C\1
inactive: all assays above

CC1=C\C=C\[C@H]2[C@H](O)[C@@H](C)CN2C(=O)CC(=O)/C=C/C(C)=C/C=C/C[C@H](O)[C@H](O)C(=O)/C=C\C=C\1
inactive: all assays above

CC1=C\C=C\[C@H]2[C@H](O)[C@@H](C)CN2C(=O)CC(=O)/C=C/C(C)=C/C=C/[C@@H](O)[C@H](O)[C@H](O)C(=O)/C=C\C=C\1
inactive: all assays above
